Measurements from different studies.
Lines come from different studies, so protocols differ.
Action: inhibitor
MAL12: Alpha-glucosidase MAL12 (MAL12, Saccharomyces cerevisiae S288c, UniProt P53341)
FABP1: Fatty acid-binding protein, liver (FABP1, Homo sapiens, UniProt P07148)
SQLE: Squalene monooxygenase (SQLE, Homo sapiens, UniProt Q14534)
SLC22A6: Solute carrier family 22 member 6 (SLC22A6, Homo sapiens, UniProt Q4U2R8)

Compound	target	assay	system	setting	IC50 [µM]
CC(=O)C1=C(C)n2c(=O)c3ccccc3c(=O)n2C1c1cn(-c2ccccc2)nc1-c1ccc(Br)cc1 (centres unmarked)	MAL12	enzyme activity, absorbance	–	–	18.6
O=C1COc2ccc(NS(=O)(=O)c3cccc(Cl)c3)cc2CN1C1CCCc2ccccc21 (centres unmarked)	Replicase polyprotein 1ab, papain-like protease (rep, Severe acute respiratory syndrome coronavirus 2, UniProt P0DTD1)	enzyme activity, fluorescence	–	–	6
NS(=O)(=O)c1ccc(-n2nc(C(=O)NN=Cc3ccccc3O)cc2-c2ccccc2)cc1	Focal adhesion kinase 1 (PTK2, Homo sapiens, UniProt Q05397)	enzyme activity, ELISA	–	–	15.9
C[C@H]1CN(C(=O)Nc2ccc(C(F)(F)F)cc2)CCN1c1ccnc(Nc2ccc(Cl)c(O)c2)n1	MAL12	enzyme activity, absorbance	–	pH 6.9	0.44
CCCOc1ccc2c(c1)O/C(=C\c1ccc(OC(C)(C)C(=O)O)c(Cl)c1)C2=O	FABP1	cell-free assay, fluorescence	–	pH 7.4	7.7
CCN(CC)C(C)CN1c2ccccc2Sc2ccccc21 (centres unmarked)	SQLE	enzyme activity, absorbance	–	pH 7.4, with preincubation	1.69
O=C1C[C@@H](c2ccc(O)cc2)Oc2cc(O)cc(O)c21	SQLE	enzyme activity, radiometric	–	–	6.52
Cc1cc(/C=C2\Oc3cc(OCC4CC4)ccc3C2=O)cc(C)c1OC(C)(C)C(=O)O	FABP1	cell-free assay, fluorescence	–	pH 7.4	3.6
COc1ccc(NC(=O)N2CCN(c3ccnc(Nc4ccc(Cl)cc4)n3)[C@@H](C)C2)cc1	MAL12	enzyme activity, absorbance	–	pH 6.9	7.43
COc1cc(-c2oc3cc(O)cc(O)c3c(=O)c2O)ccc1O	SQLE	enzyme activity, radiometric	–	–	11.5
CCOc1ccc2c(c1)O/C(=C\c1cc(C)c(OC(C)(C)C(=O)O)c(C)c1)C2=O	FABP1	cell-free assay, fluorescence	–	pH 7.4	8.6
OCCN1CCN(CCCN2c3ccccc3Sc3ccc(C(F)(F)F)cc32)CC1	SQLE	enzyme activity, absorbance	–	pH 7.4, with preincubation	12.3
C[C@@H]1CN(C(=O)Nc2ccc(Cl)c(Cl)c2)CCN1c1ccnc(Nc2ccc(Cl)cc2)n1	MAL12	enzyme activity, absorbance	–	pH 6.9	4.53
CC(C)NC(=O)COc1cccc(-c2nc(Nc3ccc4[nH]ncc4c3)c3ccccc3n2)c1	SLC22A6	transporter uptake, radiometric	HEK293	–	> 1
CCCOc1ccc2c(c1)O/C(=C\c1ccc(OC(C)C(=O)O)cc1)C2=O (centres unmarked)	FABP1	cell-free assay, fluorescence	–	pH 7.4	10.4
C[C@H]1CN(C(=O)Nc2ccc(C(F)(F)F)cc2)CCN1c1ccnc(Nc2ccc(Cl)cc2Cl)n1	MAL12	enzyme activity, absorbance	–	pH 6.9	12
COc1ccc(-c2nn(-c3ccccc3)cc2C2C(C(C)=O)=C(C)n3c(=O)c4ccccc4c(=O)n32)cc1 (centres unmarked)	MAL12	enzyme activity, absorbance	–	–	13.7
CCCOc1ccc2c(c1)O/C(=C\c1ccc(OC(C)(C)C(=O)O)cc1)C2=O	FABP1	cell-free assay, fluorescence	–	pH 7.4	9.4
C[C@H]1CN(C(=O)CC#N)[C@]12CCN(c1ncnc3[nH]ccc13)C2	SLC22A6	transporter uptake	–	–	1.59
CC(C)=CCC/C(C)=C/CC/C(C)=C/CC/C=C(\C)CC/C=C(\C)CCCNC1CC1	SQLE	enzyme activity, radiometric	–	–	2.68
COc1ccc(Cl)cc1C(=O)NCCc1ccc(S(=O)(=O)NC(=O)NC2CCCCC2)cc1	SLC22A6	transporter uptake, fluorescence	–	–	2.4
N=C(N)c1ccc2cc(OC(=O)c3ccc(N=C(N)N)cc3)ccc2c1	Coagulation factor IX (F9, Homo sapiens, UniProt P00740)	enzyme activity	–	–	0.086
Cc1cc(/C=C2\Oc3cc(OCCC(C)C)ccc3C2=O)cc(C)c1OC(C)(C)C(=O)O	FABP1	cell-free assay, fluorescence	–	pH 7.4	9.6
C[C@H]1CN(C(=O)Nc2ccc(C(F)(F)F)cc2)CCN1c1ccnc(Nc2ccc(Br)cc2)n1	MAL12	enzyme activity, absorbance	–	pH 6.9	1.59
Nc1ccn(C[C@@H](CO)OCP(=O)(O)O)c(=O)n1	Solute carrier family 22 member 6 (SLC22A6, Homo sapiens, UniProt Q4U2R8, N439A)	transporter uptake, fluorescence	–	–	225
Cc1ccc(NC(=O)N2CCN(c3ccnc(Nc4ccc(Cl)cc4)n3)[C@@H](C)C2)cc1	MAL12	enzyme activity, absorbance	–	pH 6.9	2.42
CC(=O)c1ccc2c(c1)N(CCCN1CCC(CCO)CC1)c1ccccc1S2	SQLE	enzyme activity, absorbance	–	pH 7.4, with preincubation	1.44
C[C@H]1CN(C(=O)Nc2ccc(C(F)(F)F)cc2)CCN1c1ccnc(Nc2cccc(Cl)c2)n1	MAL12	enzyme activity, absorbance	–	pH 6.9	3.45
NC/C(=C\F)COc1cccc(Cn2c(=S)[nH]c(=O)c3[nH]cnc32)c1	Amine oxidase [flavin-containing] A (MAOA, Homo sapiens, UniProt P21397)	enzyme activity	–	–	> 30
